Data published in ChEMBL document CHEMBL3399919, “Synthesis, optical properties and preliminary in vitro photodynamic effect of pyridyl and quinoxalyl substituted chlorins” (Bioorg Med Chem, 2015).
Calls of active or inactive are those of the source. No cut-off for these calls is given here.

Columns and labels:
[1] = test system: HeLa; test: Dark toxicity against human HeLa cells assessed as cell viability up to 10 uM incubated for 12 hrs under dark conditions by WST-8 assay; format: cell-based
Summary of the method: (§1)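 HeLa (ATCC) grown in EMEM + 10% FBS, 37 °C, 5% CO2, humidified; seeded per well in 96-well plates, 24 h, then medium replaced with fresh medium containing photosensitizer (0–10 μM). Irradiated with 670–710 nm light, 2 J/cm2 over 15 min, or kept dark; then 12 h at 37 °C in dark. WST-8 (CCK-8) added, 2 h; formazan read. DMSO vehicle control, medium+reagent blank; ≥3 repeats, mean.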

[2] = test system: HeLa; test: Photosensitizing activity against human HeLa cells assessed as reduction in cell viability pre-incubated for 24 hrs followed by 15 mins exposure to 670 to 710 nm light at dose of 2.0 J/cm2 and measured 12 hrs after radiation by WST-8 assay; format: functional, cell-based; conditions: for IC50: light or radiation study; summary of the method: as §1
[3] = Singlet oxygen generation assessed as comparative absorbance decay of 1,3-diphenylisobenzofuran at 1 uM at 418 nm after photoirradiation at 2.0 J/cm2 for 15 mins by spectrometry
Summary of the method: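 Photosensitizer at 1 μM with DPBF (50 μM in DMSO), irradiated; visible spectra recorded and normalized DPBF absorbance at 418 nm compared against DPBF-only control, methylene blue as reference; mean of three experiments.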

[4] = test system: HeLa; test: Photosensitizing activity against human HeLa cells assessed as cell viability at 0.05 uM pre-incubated for 24 hrs followed by 15 mins exposure to 670 to 710 nm light at dose of 2.0 J/cm2 and measured 12 hrs after radiation by WST-8 assay; format: functional; conditions: light or radiation study, read-out: Activity; summary of the method: as §1
[5] = test system: HeLa; test: Photosensitizing activity against human HeLa cells assessed as cell viability at 0.1 uM pre-incubated for 24 hrs followed by 15 mins exposure to 670 to 710 nm light at dose of 2.0 J/cm2 and measured 12 hrs after radiation by WST-8 assay; format: functional; conditions: light or radiation study, read-out: Activity; summary of the method: as §1

Compound	Activity [1]	Activity [2]	IC50 [2] [nM]	Activity [3]	viability at 0.05 µM [4] [%]	viability at 0.1 µM [5] [%]
CCC1=C(C)c2cc3[nH]c(cc4nc(c5c6[nH]c(cc1n2)c(C)c6C(=O)C5)[C@@H](CCC(=O)OC)[C@@H]4C)c(C)c3/C=C/c1ccncc1	Non-toxic	Dose-dependent effect	581	Active		
CN(C)c1ccc2nc3ccc(=[N+](C)C)cc-3sc2c1				Active		
CCC1=C(C)c2cc3[nH]c(cc4nc(c5c6[nH]c(cc1n2)c(C)c6C(=O)C5)[C@@H](CCC(=O)OC)[C@@H]4C)c(C)c3/C=C/c1ccc2ccccc2n1	Non-toxic	Dose-dependent effect	631	Active		
CCC1=C(C)c2cc3[nH]c(cc4nc(c(CC(=O)OC)c5[nH]c(cc1n2)c(C)c5C(=O)OC)[C@@H](CCC(=O)OC)[C@@H]4C)c(C)c3/C=C/c1ccncc1	Non-toxic	Dose-dependent effect	141	Active		
CCC1=C(C)c2cc3[nH]c(cc4nc(c5c6[nH]c(cc1n2)c(C)c6C(=O)N(OC)C5=O)[C@@H](CCC(=O)OC)[C@@H]4C)c(C)c3/C=C/c1ccc2ccccc2n1	Non-toxic	Dose-dependent effect	992	Active		
CCC1=C(C)c2cc3[nH]c(cc4nc(c(CC(=O)OC)c5[nH]c(cc1n2)c(C)c5C(=O)OC)[C@@H](CCC(=O)OC)[C@@H]4C)c(C)c3/C=C/c1ccc2ccccc2n1	Non-toxic	Dose-dependent effect	170	Active		
C=Cc1c(C)c2cc3nc(c(CC(=O)OC)c4[nH]c(cc5nc(cc1[nH]2)C(C)=C5CC)c(C)c4C(=O)NCc1ccncc1)[C@@H](CCC(=O)OC)[C@@H]3C	Non-toxic	Dose-dependent effect	71		65.5	28.1
CCC1=C(C)c2cc3[nH]c(cc4nc(c5c6[nH]c(cc1n2)c(C)c6C(=O)N(OC)C5=O)[C@@H](CCC(=O)OC)[C@@H]4C)c(C)c3/C=C/c1ccncc1	Non-toxic	Dose-dependent effect	3120	Active		
C=Cc1c(C)c2cc3nc(c4c5[nH]c(cc6nc(cc1[nH]2)C(C)=C6CC)c(/C=C/c1ccncc1)c5C(=O)C4)[C@@H](CCC(=O)OC)[C@@H]3C	Non-toxic	Dose-dependent effect	33	Active	22.2	1.4
C=Cc1c(C)c2cc3nc(c4c5[nH]c(cc6nc(cc1[nH]2)C(C)=C6CC)c(C)c5C(=O)N(Cc1ccncc1)C4=O)[C@@H](CCC(=O)OC)[C@@H]3C	Non-toxic	Dose-dependent effect	189	Active		
